From paper PMC4415995 (Advances in Therapy, 2015)
Where two headings read alike, the source gives them in different places.

Assays:
[1] = assay type: in vivo, human; settings: for AUC / AUC(0-inf) / Cmax / half-life / Tmax: human, plasma, oral; for Cmax: C max
How it was run: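 Oral doses of 0.5–5 mg once daily for 7 days, given with 150 mL water before a standardized ~600 kcal breakfast. Venous blood was drawn pre-dose and 0.25–24 h after dosing on Days 1 and 7, and pre-breakfast on Days 9–11. Urine was pooled at 4 °C over intervals. Samples were stored at −70 °C. Parent and active O-deethyl metabolite were measured by solid-phase extraction and LC–MS/MS with deuterated internal standards. Parameters were non-compartmental; metabolite ratio was AUCτ(M2)/AUCτ(parent).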

[2] = system: Japanese patients with T2DM; test: Clinical laboratory tests and vital signs, 7-day once-daily dosing; assay type: in vivo, human
How it was run: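 Randomized, single-blind, placebo-controlled, parallel-group study in Japanese T2DM outpatients (HbA1c 6.9–10.5%, FPG ≥126 mg/dL, stable diet 4 weeks, age 20–74 y). Test compound 0.5, 1, 2.5 or 5 mg or placebo was given orally once daily for 7 days before breakfast. Safety set was all dosed patients. AEs were coded in MedDRA 12.1 and graded mild/moderate/severe, with drug relation judged by the investigator. Labs, vital signs, body weight and ECG were also recorded.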

- Ae0–24 ([1]; 0.5 mg luseogliflozin OD, Day 1, urine): 3.76 ± 0.832 % of dose
- Ae0–24 ([1]; 0.5 mg luseogliflozin OD, Day 7, urine): 4.56 ± 1.04 % of dose
- Ae0–24 ([1]; 1 mg luseogliflozin OD, Day 1, urine): 4.06 ± 0.497 % of dose
- Ae0–24 ([1]; 1 mg luseogliflozin OD, Day 7, urine): 4.30 ± 0.875 % of dose
- Ae0–24 ([1]; 2.5 mg luseogliflozin OD, Day 1, urine): 4.51 ± 1.13 % of dose
- Ae0–24 ([1]; 2.5 mg luseogliflozin OD, Day 7, urine): 4.79 ± 1.09 % of dose
- Ae0–24 ([1]; 5 mg luseogliflozin OD, Day 1, urine): 4.11 ± 0.763 % of dose
- Ae0–24 ([1]; 5 mg luseogliflozin OD, Day 7, urine): 4.56 ± 0.617 % of dose
- accumulation after multiple doses ([1]; AUCinf Day 1 vs AUCτ Day 7 comparable): does not accumulate
- dose proportionality for C max and AUCτ (power model) ([1]; Day 7, 0.5-5 mg): dose proportionality
- AUC ([1]; 0.5 mg): 179 ± 32.6 ng·h/mL
- AUC(0-inf) ([1]; 0.5 mg): 171 ± 38.4 ng·h/mL
- Cmax ([1]; 0.5 mg, 0.5 mg luseogliflozin OD, Day 1, plasma): 21.9 ± 2.88 ng/mL
- Cmax ([1]; 0.5 mg, 0.5 mg luseogliflozin OD, Day 7, plasma): 25.6 ± 4.25 ng/mL
- half-life ([1]; 0.5 mg, t 1/2, 0.5 mg luseogliflozin OD, Day 1, plasma): 9.86 ± 1.57 h
- half-life ([1]; 0.5 mg, t 1/2, 0.5 mg luseogliflozin OD, Day 7, plasma): 10.5 ± 1.03 h
- Tmax ([1]; 0.5 mg, t max, 0.5 mg luseogliflozin OD, Day 1, plasma): 0.857 ± 0.556 h
- Tmax ([1]; 0.5 mg, t max, 0.5 mg luseogliflozin OD, Day 7, plasma): 0.643 ± 0.244 h
- AUC ([1]; 1 mg): 370 ± 55.5 ng·h/mL
- AUC(0-inf) ([1]; 1 mg): 357 ± 53.9 ng·h/mL
- Cmax ([1]; 1 mg, 1 mg luseogliflozin OD, Day 1, plasma): 43.7 ± 10.8 ng/mL
- Cmax ([1]; 1 mg, 1 mg luseogliflozin OD, Day 7, plasma): 52.3 ± 10.9 ng/mL
- half-life ([1]; 1 mg, t 1/2, 1 mg luseogliflozin OD, Day 1, plasma): 9.61 ± 1.34 h
- half-life ([1]; 1 mg, t 1/2, 1 mg luseogliflozin OD, Day 7, plasma): 10 ± 1.37 h
- Tmax ([1]; 1 mg, t max, 1 mg luseogliflozin OD, Day 1, plasma): 0.688 ± 0.259 h
- Tmax ([1]; 1 mg, t max, 1 mg luseogliflozin OD, Day 7, plasma): 0.688 ± 0.259 h
- AUC ([1]; 2.5 mg): 899 ± 148 ng·h/mL
- AUC(0-inf) ([1]; 2.5 mg): 864 ± 132 ng·h/mL
- Cmax ([1]; 2.5 mg, 2.5 mg luseogliflozin OD, Day 1, plasma): 119 ± 27 ng/mL
- Cmax ([1]; 2.5 mg, 2.5 mg luseogliflozin OD, Day 7, plasma): 136 ± 42 ng/mL
- half-life ([1]; 2.5 mg, t 1/2, 2.5 mg luseogliflozin OD, Day 1, plasma): 9.24 ± 0.928 h
- half-life ([1]; 2.5 mg, t 1/2, 2.5 mg luseogliflozin OD, Day 7, plasma): 9.2 ± 0.71 h
- Tmax ([1]; 2.5 mg, t max, 2.5 mg luseogliflozin OD, Day 1, plasma): 0.625 ± 0.354 h
- Tmax ([1]; 2.5 mg, t max, 2.5 mg luseogliflozin OD, Day 7, plasma): 1 ± 0.886 h
- AUC ([1]; 5 mg): 1880 ± 318 ng·h/mL
- AUC(0-inf) ([1]; 5 mg): 1690 ± 271 ng·h/mL
- Cmax ([1]; 5 mg, 5 mg luseogliflozin OD, Day 1, plasma): 243 ± 45.7 ng/mL
- half-life ([1]; 5 mg, t 1/2, 5 mg luseogliflozin OD, Day 1, plasma): 8.96 ± 1.11 h
- half-life ([1]; 5 mg, t 1/2, 5 mg luseogliflozin OD, Day 7, plasma): 9.54 ± 1.26 h
- Tmax ([1]; 5 mg, t max, 5 mg luseogliflozin OD, Day 1, plasma): 0.625 ± 0.231 h
- Tmax ([1]; 5 mg, t max, 5 mg luseogliflozin OD, Day 7, plasma): 0.688 ± 0.259 h
- half-life ([1]; mean t 1/2, all four doses (0.5-5 mg)): ~10 h
- Tmax ([1]; t max (mean), across 0.5-5 mg doses, Days 1 and 7, plasma): 0.625 to 1 h
Compound: CCOc1ccc(Cc2cc([C@@H]3S[C@H](CO)[C@@H](O)[C@H](O)[C@H]3O)c(OC)cc2C)cc1 [Luseogliflozin, (1S)-1,5-anhydro-1-[5-(4-ethoxybenzyl)-2-methoxy-4-methylphenyl]-1-thio-D-glucitol]
- Cystatin C, change from baseline ([2]; 0.5 mg OD, Day 1): -0.040 ± 0.018 mg/L
- DBP, change from baseline ([2]; 0.5 mg OD, Day 1): 3.0 ± 5.2 mmHg
- Hematocrit, change from baseline ([2]; 0.5 mg OD, Day 1): −1.14 ± 0.73%
- SBP, change from baseline ([2]; 0.5 mg OD, Day 1): −1.7 ± 6.0 mmHg
- Serum calcium, change from baseline ([2]; 0.5 mg OD, Day 1): -0.19 ± 0.12 mg/dL
- Serum phosphorus, change from baseline ([2]; 0.5 mg OD, Day 1): 0.30 ± 0.40 mg/dL
- Urinary NAG, change from baseline ([2]; 0.5 mg OD, Day 1): −0.31 ± 0.67 U/L
- Urinary calcium, change from baseline ([2]; 0.5 mg OD, Day 1): 0.01 ± 0.04 g/day
- Urinary phosphorus, change from baseline ([2]; 0.5 mg OD, Day 1): -0.13 ± 0.10 g/day
- Urinary type IV collagen, change from baseline ([2]; 0.5 mg OD, Day 1): −0.40 ± 1.08 μg/g creatinine
- Urinary uric acid, change from baseline ([2]; 0.5 mg OD, Day 1): 0.04 ± 0.05 g/day
- Urinary β2-microglobulin, change from baseline ([2]; 0.5 mg OD, Day 1): -12.4 ± 25.2 µg/L
- Cystatin C, change from baseline ([2]; 0.5 mg OD, Day 7): -0.067 ± 0.029 mg/L
- DBP, change from baseline ([2]; 0.5 mg OD, Day 7): 3.1 ± 3.8 mmHg
- Hematocrit, change from baseline ([2]; 0.5 mg OD, Day 7): −2.20 ± 0.95%
- SBP, change from baseline ([2]; 0.5 mg OD, Day 7): −5.9 ± 3.8 mmHg
- Serum calcium, change from baseline ([2]; 0.5 mg OD, Day 7): -0.24 ± 0.05 mg/dL
- Serum phosphorus, change from baseline ([2]; 0.5 mg OD, Day 7): 0.16 ± 0.40 mg/dL
- Urinary NAG, change from baseline ([2]; 0.5 mg OD, Day 7): −0.06 ± 0.80 U/L
- Urinary calcium, change from baseline ([2]; 0.5 mg OD, Day 7): 0.01 ± 0.04 g/day
- Urinary phosphorus, change from baseline ([2]; 0.5 mg OD, Day 7): -0.04 ± 0.13 g/day
- Urinary type IV collagen, change from baseline ([2]; 0.5 mg OD, Day 7): −0.21 ± 1.25 μg/g creatinine
- Urinary uric acid, change from baseline ([2]; 0.5 mg OD, Day 7): -0.01 ± 0.07 g/day
- Urinary β2-microglobulin, change from baseline ([2]; 0.5 mg OD, Day 7): -7.4 ± 27.1 µg/L
- Cystatin C, change from baseline ([2]; 1 mg OD, Day 1): 0.005 ± 0.077 mg/L
- DBP, change from baseline ([2]; 1 mg OD, Day 1): 0.4 ± 4.9 mmHg
- Hematocrit, change from baseline ([2]; 1 mg OD, Day 1): −1.26 ± 0.86%
